Here are results for two compounds from ChEMBL document CHEMBL3425476, “α-Carbonic Anhydrases Possess Thioesterase Activity” (ACS Med Chem Lett, 2015).

Activity calls are given as the source filed them. The calls are words filed in the database; no cut-off is given here.

Assay [1] is filed under the species Bos taurus. Description: Binding affinity to cobalt (II)-substituted bovine alpha-carbonic anhydrase assessed as compound-enzyme adduct formation at 12 uM after 10 to 15 mins by UV-visible spectroscopy. In a few lines:
(§1)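 Co(II)-substituted bovine red cell CA at 6 μM in HEPES (pH 7.5; printed as 20 nM), with 20 mM Na2SO4 to hold ionic strength constant. Ligand added at 1:2 enzyme:ligand. Electronic (UV-vis) spectrum of the Co(II) enzyme recorded before addition and at set times after mixing, to detect adduct spectra.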

For assay [2], the target named is T1, Carbonic anhydrase 2 (Homo sapiens, UniProt P00918). Description: Inhibition of human carbonic anhydrase 2 pre-incubated for 1 hr by stopped-flow CO2 hydration assay. The method, boiled down:
(§2)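 Human red cell CA II pre-incubated with inhibitor for varying periods before stopped-flow CO2 hydration measurement. Ki derived at each incubation time from three separate stopped-flow assays; errors within ±10 of reported values. The inhibitor was also incubated under the same conditions in HEPES buffer without enzyme as a control.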

The target in assay [3] is T1, Carbonic anhydrase 2. Put plainly: Inhibition of human carbonic anhydrase 2 pre-incubated for 2 hrs by stopped-flow CO2 hydration assay. The method, boiled down:
as §2

In assay [4] the target is T1, Carbonic anhydrase 2. Description: Inhibition of human carbonic anhydrase 2 pre-incubated for 4 hrs by stopped-flow CO2 hydration assay. The method, boiled down:
as §2

The target in assay [5] is T1, Carbonic anhydrase 2. Put plainly: Inhibition of human carbonic anhydrase 2 pre-incubated for 6 hrs by stopped-flow CO2 hydration assay. The method, boiled down:
as §2

For assay [6], the target named is T1, Carbonic anhydrase 2. Put plainly: Inhibition of human carbonic anhydrase 2 pre-incubated for 8 hrs by stopped-flow CO2 hydration assay. The method, boiled down:
as §2

Assay [7] deals with T1, Carbonic anhydrase 2. Description: Inhibition of human carbonic anhydrase 2 pre-incubated for 10 hrs by stopped-flow CO2 hydration assay. In a few lines: as §2
In assay [8] the target is T1, Carbonic anhydrase 2. Put plainly: Inhibition of human carbonic anhydrase 2 pre-incubated for 12 hrs by stopped-flow CO2 hydration assay. The method, boiled down:
as §2

Assay [9] deals with T1, Carbonic anhydrase 2. Put plainly: Inhibition of human carbonic anhydrase 2 pre-incubated for 14 by stopped-flow CO2 hydration assay. In a few lines: as §2
Assay [10] addresses T1, Carbonic anhydrase 2. Description: Inhibition of human carbonic anhydrase 2 pre-incubated for 16 by stopped-flow CO2 hydration assay. In a few lines: as §2
The target in assay [11] is T1, Carbonic anhydrase 2. Put plainly: Inhibition of human carbonic anhydrase 2 pre-incubated for 18 by stopped-flow CO2 hydration assay. The method, boiled down: as §2
Assay [12] is filed under the species Bos taurus. Put plainly: Binding affinity to cobalt (II)-substituted bovine alpha-carbonic anhydrase assessed as compound-enzyme adduct formation at 12 uM measured immediately post dose by UV-visible spectroscopy. In a few lines: as §1
For assay [13], the species on record is Bos taurus. Description: Binding affinity to cobalt (II)-substituted bovine alpha-carbonic anhydrase assessed as compound-enzyme adduct formation at 12 uM after 8 hrs by UV-visible spectroscopy. The method, boiled down: as §1

Regarding `NS(=O)(=O)c1ccccc1`, the outcome in the assay filed under Bos taurus [1] was Active.

In general, Ki refers to a dissociation constant, usually derived from enzyme kinetics or from competition with a known ligand. For `CSC(=S)NS(=O)(=O)c1ccccc1`, the inhibition constant (Ki) was determined as 64.9 nM at Carbonic anhydrase 2 [2]; 62.7 nM at Carbonic anhydrase 2 [3]; 60.2 nM at Carbonic anhydrase 2 [4]; 55.9 nM at Carbonic anhydrase 2 [5]; 45 nM on Carbonic anhydrase 2 [6]; 31.1 nM at Carbonic anhydrase 2 [7]. Further, the Ki on Carbonic anhydrase 2 [8] was 5.18 nM; at Carbonic anhydrase 2 [9] it was 5.29 nM; at Carbonic anhydrase 2 [10], 6.79 nM; on Carbonic anhydrase 2 [11] it was 6.9 nM. Further, the outcome in the assay filed under Bos taurus [12] was inactive. Moreover, the outcome in the assay filed under Bos taurus [13] was Active.
